# bovine MsrA act: bovine methionine sulfoxide reductase A activation; purified bovine MsrA, absorbance read-out; activation, % at 10.6 µM; hit rate 0.3% among 360,000; in the data active = activation above about 7.5%;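 note: 0% = vehicle and 100% = reference activator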
# ARFGAP1 inh: inhibitors of rat ARFGAP1 | inhibition, % at 16.5 µM | hit rate 0.26% among 360,000 | Q62848 | Arfgap1-stimulated ARF1 GTP hydrolysis, GDP FP detection;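 active = inhibition above a per-plate limit, mean inhibition of low control wells plus 3 SD, cut at about 25% in these data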;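 note: 0% = DMSO wells with enzyme and 100% = wells lacking Arfgap1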
#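 Material: rat Arfgap1 GAP domain (His6, aa 1-136), purified enzyme. Also added: human ARF1(Δ1-17)-GTP substrate. Compound dosing: 16.5 µM single point, 1.26% DMSO. Timing: enzyme reaction 120 min at 25 °C after 20 min preincubation. Signal: GDP detection by fluorescence polarization. Read-out basis: percent inhibition of GAP-stimulated GDP formation, scaled between DMSO and no-Arfgap1 medians.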
# ASAP1 inh: ASAP1 ArfGAP inhibition. hit rate 0.19% among 360,000. Q9ULH1. inhibition, % at 16.5 µM. ASAP1-stimulated ARF1 GTP hydrolysis, GDP FP detection; in the data active = inhibition above about 25%;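 note: 0% = vehicle with enzyme and substrate and 100% = no enzyme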
# Target sequence (Q9ULH1 325-724 limits assumed): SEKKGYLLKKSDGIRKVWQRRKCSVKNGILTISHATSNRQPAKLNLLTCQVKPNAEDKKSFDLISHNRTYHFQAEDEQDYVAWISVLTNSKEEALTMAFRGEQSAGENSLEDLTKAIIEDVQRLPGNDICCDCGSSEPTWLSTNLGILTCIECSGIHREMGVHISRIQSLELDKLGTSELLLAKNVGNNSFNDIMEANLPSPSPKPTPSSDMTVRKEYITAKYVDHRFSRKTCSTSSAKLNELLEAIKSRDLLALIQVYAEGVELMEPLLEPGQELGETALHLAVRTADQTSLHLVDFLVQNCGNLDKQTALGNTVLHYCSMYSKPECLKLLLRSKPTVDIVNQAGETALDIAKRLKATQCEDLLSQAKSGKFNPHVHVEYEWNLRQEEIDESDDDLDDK
# NR1D1 modulator: modulates human Rev-erb alpha binding to DNA | P20393 | Rev-erbα–FITC-DNA binding, fluorescence polarization, 90 min | activity, % at 10 µM | hit rate 0.79% among 370,000 | AID 1259318;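 active = activity above about 14%, limit read from the data; passing the limit was not always enough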;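 note: 0% = DMSO wells with 35 nM protein and 100% = DMSO wells with 750 nM protein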
# MsrA inhibitor: inhibits bovine methionine sulfoxide reductase A; purified bovine MsrA, absorbance read-out; inhibition, % at 15.5 µM; hit rate 0.75% among 360,000; in the data active = inhibition above about 4.5%;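 note: 0% = vehicle wells with enzyme and 100% = reference inhibitor wells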
# sPLA2-III inh: Inhibits HGIII-sPLA2 liposome hydrolysis, primary screen | QFRET BODIPY PC-A2 liposome hydrolysis, fluorescence | AID 743126 | inhibition, % at 12.2 µM | hit rate 0.56% among 370,000 | Q9NZ20;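 active = inhibition above mean plus 3 SD of compounds lying within the high and low control bounds, cut at about 19% in these data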;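 note: 0% = median of test compound wells and 100% = no enzyme DMSO wells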
# Starred values were filed as active, the others as inactive; x = not tested or not shown. Hits are enriched below; roughly 2.7% of the tested compounds scored in any of these assays.
SMILES,bovine MsrA act,ARFGAP1 inh,ASAP1 inh,NR1D1 modulator,MsrA inhibitor,sPLA2-III inh
Cc1c(NC(=O)COc2c(F)c(F)c(F)c(F)c2F)c(=O)n(-c2ccccc2)n1C,0,27*,-7,0,0,8
CCn1c(/C=C/N(C(C)=O)c2ccccc2)[n+](CCCS(=O)(=O)[O-])c2cc(Cl)c(Cl)cc21,-6,-8,10,10,4.6*,0
CSCC[C@H](N)C(=O)O,x,x,x,-5,x,x
Oc1[nH]c2ccccc2c1C1=NCCCCC1,-5,9,6,-4,4.6*,8
COC(=O)C[C@@H]1CC[C@@H]2[C@H](COc3ccc(NC(=O)Nc4c(C)noc4C)cc3C(=O)N2C)O1,x,x,x,-6,x,1
COc1cc2cc(C(=O)Nc3ccc4c(c3)OCCO4)[nH]c2cc1OC,-5,16,11,3,4.6*,-6
CC(/C=N/n1c(-c2ccc(C)cc2)n[nH]c1=S)=C\c1ccco1,-1,-2,0,2,4,6
O=C(Oc1cc2oc(=O)cc(-c3ccccc3)c2cc1Cl)C1CCCCC1,-2,4,3,-12,18*,5
COc1ccc(-c2cc(C(=O)NNC(=S)NC(=O)c3c(-c4ccccc4)noc3C)[nH]n2)cc1,-1,2,2,-14,2,24*
Cc1cccc(-c2n[nH]c(=S)n2/N=C/C=C/c2ccco2)c1,-3,-4,2,-6,2,31*
COc1ccc(S(=O)(=O)N(C)C[C@@H]2Oc3c(NC(=O)Nc4ccccc4)cccc3C(=O)N([C@@H](C)CO)C[C@H]2C)cc1,x,x,x,-9,x,-32
CCC[n+]1c2ccccc2cc2ccccc21,-2,-5,-3,0,-1,29*
N#C/C(=C(/O)c1ccccc1F)c1nc2cc(C(F)(F)F)ccc2s1,-7,-6,12,-3,4.7*,-17
COc1ccc(-c2noc(C3CCCN(C(=O)NC4CCC(C)CC4)C3)n2)cc1 (centres undefined),x,x,x,0,x,2
COc1ccc(C(=O)/C=C/c2cc(OC)c(O)c(OC)c2)c(F)c1,-7,-3,-3,4,3,-10
NC(=O)c1nn2c(C(F)(F)F)cc(-c3ccccc3)nc2c1Br,-8,6,-2,3,4.6*,16
O=S(=O)(c1cc2ccccc2s1)n1c(CN2CCOCC2)nc2ccccc21,x,x,x,-1,x,7
CN(C)/C=N/c1ncc(C(=O)c2ccc3ccccc3c2)s1,-6,18,-5,2,4.6*,-5
CCCn1c(/C=N/Nc2nc3ccccc3[nH]2)nc2ccccc21,4,13,1,0,2,31*
Cc1cccc(/C=N/n2c(-c3ccco3)n[nH]c2=S)c1,-1,-7,-16,-7,1,16
CCOC(=O)CC[C@H]1CC[C@]2(CCCN(S(=O)(=O)C3CCCCC3)C2)O1,x,x,x,2,x,8
O=C(OCC(=O)c1ccc(Cl)cc1Cl)c1ccc2c(c1)C(=O)N(c1cccc3ncccc13)C2=O,-1,-3,114*,4,0,5
CCc1ccc2[nH]c(=O)c(CN(Cc3ccc(F)cc3)C(c3nnnn3CCN3CCOCC3)C(C)C)cc2c1 (centres undefined),8.6*,x,x,x,x,x
CCOC(=O)[C@]12CCC=C1N(CCC1=CCCCC1)C(=O)[C@H](CC(=O)NCCCCc1ccccc1)C2,2,-10,5,-4,-1,-26
Nc1ccc2c(c1)Cc1cc(N)c(Cl)cc1-2,-9,3,-5,2,2,24*
SMILES,bovine MsrA act,ARFGAP1 inh,ASAP1 inh,NR1D1 modulator,MsrA inhibitor,sPLA2-III inh
CCOC(=O)[C@]12CCCC=C1N(Cc1ccc(OC)cc1)C(=O)[C@@H]2CC(=O)NCc1cccc2ccccc12,x,x,x,1,x,-19
CCc1nc2ccc(C(=O)Nc3cc(-c4ccccc4)ccc3OC)cn2c1N(C)C(=O)c1cccc(OC)c1,-2,10,7,10,2,12
COc1cc(/C=N/NC(=O)c2cccc(NC(=O)c3ccccc3)c2)ccc1O,-3,12,-3,-5,4.6*,3
Cn1c(=O)c(=O)n(C)c2cc([N+](=O)[O-])c([N+](=O)[O-])cc21,2,-7,-3,6,5.1*,4
Cc1cccc(NC(=O)CN2C(=O)N/C(=C\c3ccccc3OCc3ccc(C(=O)O)cc3)C2=O)c1,-7,-5,10,6,3,-50
COc1ccc(CN2CCN(c3cccc(C)c3C)CC2)cc1OC,-1,34*,1,-1,0,-7
CN1CC=C(c2ccccc2)N(c2ccc(Cl)cc2)C1=O,x,x,x,10,x,-10
COc1ccc(N2CCN(S(=O)(=O)c3cccc4nsnc34)CC2)cc1,-2,-3,1,0,2,3

# High-throughput results from PubChem BioAssay.
